From ChEMBL document CHEMBL1150125, “Antiplasmodial activity of alkaloids from various strychnos species” (J Nat Prod, 2002)

Key:
[1] = test system: Plasmodium falciparum; assay: Antiplasmodial activity against chloroquine-resistant Plasmodium falciparum FCB1-R/Colombia by [3H]hypoxanthine uptake; format: functional, organism-based
Summary of the method: (§1)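 Asexual erythrocytic stages kept in continuous culture (Trager and Jensen method). Each sample run as eight 4-fold dilutions, final 20 to 0.0012 µg/mL, in duplicate. IC50 and IC90 derived; number of independent experiments per value given separately.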

[2] = test system: Plasmodium falciparum; assay: Antiplasmodial activity against chloroquine-resistant Plasmodium falciparum W2/Indochina by [3H]hypoxanthine uptake; format: functional, organism-based; summary of the method: as §1
[3] = test system: Plasmodium falciparum; assay: Antiplasmodial activity against chloroquine-sensitive Plasmodium falciparum FCA 20/ Ghana by [3H]hypoxanthine uptake; format: functional, organism-based; summary of the method: as §1
[4] = Selectivity index, ratio of IC50 for human HCT116 cells to IC50 for chloroquine-sensitive Plasmodium falciparum FCA 20/ Ghana; format: toxicity, cell-based, HCT-116; conditions: HCT116 cells versus Plasmodium falciparum FCA 20/Ghana, read-out: Ratio IC50
Summary of the method: (§2)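 Selectivity index = IC50 in HCT-116 cells / IC50 in P. falciparum. Cell IC50: 5000 HCT-116 cells per well with drug, DMSO controls, 72 h incubation, then WST-1 for 30 min at 37 °C. Absorbance read against a cell-free blank and expressed as percent of control. Two independent experiments, each in triplicate, means ± SEM.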

[5] = test system: HCT-116; assay: Cytotoxicity against human HCT116 cells after 72 hrs by WST1 assay; format: cell-based; conditions: HCT-116, 72 h
Summary of the method: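 HCT-116 colon cancer cells were seeded at 5000 per well in medium containing the test drugs, with matched DMSO controls. After 72 h, WST-1 was added for 30 min at 37 °C. Absorbance was read against a cell-free medium plus WST-1 blank and expressed as percent of control. Two independent experiments were run, each in triplicate, and means ± SEM were calculated.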

[6] = Selectivity index, ratio of IC50 for human HCT116 cells to IC50 for moderately chloroquine-resistant Plasmodium falciparum FCB1-R/Colombia; format: toxicity, cell-based, HCT-116; conditions: HCT116 cells versus Plasmodium falciparum FCB1-R/Colombia, read-out: Ratio IC50; summary of the method: as §2
[7] = Selectivity index, ratio of IC50 for human HCT116 cells to IC50 for chloroquine-resistant Plasmodium falciparum W2/Indochina; format: toxicity, cell-based, HCT-116; conditions: HCT116 cells versus Plasmodium falciparum W2/Indochina, read-out: Ratio IC50; summary of the method: as §2
[8] = Plasmodium falciparum, FCB1-R/Colombia
[9] = Plasmodium falciparum, W2/Indochina
[10] = Plasmodium falciparum, FCA 20/ Ghana

SMILES | IC50 [1, 8] | IC90 [1, 8] | IC50 [2] | IC90 [2, 9] | IC50 [3, 10] | IC90 [3, 10] | selectivity ratio [4] | IC50 [2, 9] | IC50 [5] | selectivity ratio [6] | selectivity ratio [7] | IC50 [1] | IC90 [1] | IC90 [3] | IC90 [2] | IC50 [3]
CC1C2=CN3CCc4c([nH]c5ccc(O)cc45)C3CC2CC2NCCC3c4ccccc4N1C23 (stereo in doubt; 64) [JANUSSINE A] | 15.9 µM | 28.3 µM | 12.7 µM | 27.6 µM | 9.55 µM | 30.9 µM | – | – | – | – | – | – | – | – | – | –
CC[C@H]1CN2CCC3c4ccccc4NC3[C@@H]2C[C@@H]1C[C@H]1NCCc2c1[nH]c1ccccc21 (stereo not given in full) [OCHROLIFUANINE A] | 0.266 µM | 1.02 µM | – | 1.38 µM | 0.118 µM | 0.495 µM | 136 | 0.492 µM | 16.1 µM | 60.7 | 32.8 | – | – | – | – | –
CCN(CC)CCCC(C)Nc1ccnc2cc(Cl)ccc12 (stereo not given) [CHLOROQUINE] | – | 0.084 µM | – | 1.75 µM | – | 0.071 µM | – | – | 33.7 µM | – | – | – | – | – | – | –
C/C=C1/CN2CCc3c([nH]c4ccccc34)[C@@H]2C[C@@H]1C1CCC([C@H]2C[C@H]3c4[nH]c5ccccc5c4CCN3C/C2=C/C)C1 (stereo not given in full) [STRYCHNOFURANINE] | 10.8 µM | 33.5 µM | – | 16 µM | 4.11 µM | 15 µM | – | 2.8 µM | – | – | – | – | – | – | – | –
C[C@@H]1CC[C@H]2[C@@H](C)C(=O)O[C@@H]3O[C@@]4(C)CC[C@@H]1[C@]32OO4 [ARTEMISININ] | 0.005 µM | 0.013 µM | – | 0.017 µM | – | – | – | 0.002 µM | – | – | – | – | – | – | – | –
C=C1c2[nH]c3ccccc3c2CCN2C[C@H](CC)CC[C@H]12 [NGOUNIENSINE] | 17.8 µM | 62.8 µM | – | 70.1 µM | 26.8 µM | 71 µM | – | 20.2 µM | – | – | – | – | – | – | – | –
C/C=C1\CN2CCC3c4ccccc4NC3[C@@H]2C[C@@H]1CC1=NCCc2c1[nH]c1ccccc21 (stereo not given in full) [DIHYDROUSAMBARENSINE] | – | – | – | 4.68 µM | 0.857 µM | 2.49 µM | 14 | 0.032 µM | 12 µM | – | 375 | – | – | – | – | –
C/C=C1/CN2[C@@H](C3=C[C@@H]4[C@@H]5N(C3=O)c3ccccc3[C@@]53CCN5C/C(=C/CO)[C@@H]4C[C@H]53)C[C@@]34c5ccccc5N5C(=O)CC=C([C@H]1C[C@H]23)[C@H]54 | 0.207 µM | 1.47 µM | – | 1.35 µM | 0.847 µM | 4.35 µM | 19.1 | 0.14 µM | 16.2 µM | 78.3 | 115 | – | – | – | – | –
C=CC1CN2CC[C@@]34c5cc(C(C)C6=CN7CC[C@]89c%10ccccc%10N[C@H]8[C@@H](CO)[C@H]6C[C@H]79)ccc5N[C@@H]3[C@@H](CO)[C@@H]1C[C@@H]24 (stereo in doubt; 67) [PANGANENSINE X] | – | – | 17.4 µM | 78.7 µM | 10.4 µM | – | – | – | – | – | – | 13.5 µM | 43.7 µM | 68.2 µM | – | –
C/C=C1\CN2CC[C@]34c5ccccc5N5[C@H]3[C@@H]([C@H]3O[C@@H]5[C@]5(OC)[C@@H]6N3c3ccccc3[C@@]63CCN6C/C(=C\C)[C@@H]5C[C@H]63)[C@H]1C[C@H]24 | 1.54 µM | 9.52 µM | – | 2.84 µM | 0.54 µM | 2.53 µM | 45.3 | 0.122 µM | 24.5 µM | 15.9 | 200 | – | – | – | – | –
C=C1c2[nH]c3ccccc3c2CCN2C[C@@H](CC)CC[C@H]12 [EPINGOUNIENSINE] | 16.3 µM | 49.7 µM | – | 52.8 µM | 7.8 µM | 26.9 µM | – | 15.8 µM | – | – | – | – | – | – | – | –
C/C=C1/CN2CCc3c([nH]c4ccccc34)[C@@H]2C[C@@H]1Cc1nccc2c1[nH]c1ccccc12 [USAMBARENSINE] | – | – | – | 4.83 µM | – | 4.41 µM | – | 0.594 µM | – | – | – | – | – | – | – | –
C/C=C1\CN2CC[C@]34c5ccccc5N5[C@@H]6O[C@H]([C@H]([C@H]53)[C@H]1C[C@H]24)N1c2ccccc2[C@]23CCN4C/C(=C/C)[C@H](C[C@H]42)[C@H]6[C@H]13 (stereo in doubt; 53) [MATOPENSINE] | – | – | 8.66 µM | – | – | – | – | – | – | – | – | 4.67 µM | 24.8 µM | 73.3 µM | 86.7 µM | 13.2 µM
C/C=C1\CN2CC[C@]34c5ccccc5N5[C@@H]6O[C@H]([C@H]([C@H]53)[C@H]1C[C@H]24)N1c2ccccc2[C@]23CCN4C/C(=C/C)[C@H](C[C@H]42)[C@H]6[C@H]13 (stereo in doubt; 52) [MATOPENSINE] | – | – | 0.243 µM | – | – | – | 9.59 | – | 12 µM | 33.1 | 49.5 | 0.362 µM | 4.11 µM | 6.63 µM | 7.74 µM | 1.25 µM
C/C=C1/CN2[C@@H](C3=C[C@@H]4[C@@H]5N(C3=O)c3ccccc3[C@@]53CCN5C/C(=C/C)[C@@H]4C[C@H]53)C[C@@]34c5ccccc5N5C(=O)CC=C([C@H]1C[C@H]23)[C@H]54 [ISOSUNGUCINE] | – | – | – | 1.72 µM | 1.32 µM | 7.06 µM | – | 0.265 µM | – | – | – | – | – | – | – | –
c1ccc2c(c1)C[C@H]1C3Nc4ccccc4C3CCN1C2 (stereo not given in full) | 12.9 µM | 47.4 µM | – | 89.5 µM | 11.3 µM | 42.2 µM | – | 18.3 µM | – | – | – | – | – | – | – | –
CN1CCC2c3ccccc3N3C2[C@@H]1C[C@@H](C1=CCOC1=O)C[C@@H]3O (stereo not given in full) [AKAGERINE LACTONE] | 27.5 µM | 55.2 µM | – | 53.3 µM | 17 µM | 60.7 µM | – | 25.9 µM | – | – | – | – | – | – | – | –
C/C=C1/CN2CC[C@]34c5ccccc5N5C(=O)C([C@H]6C[C@]78c9ccccc9N9C(=O)C=C[C@@H]([C@H]97)[C@H]7C[C@@H]8N6C/C7=C/C)=C[C@H]([C@H]53)[C@H]1C[C@H]24 [SUNGUCINE] | – | – | – | 33.2 µM | 7.82 µM | 26.3 µM | 0.79 | 10.1 µM | 6.2 µM | – | 0.611 | – | – | – | – | –
C[C@@H]1OC[C@H]2[C@@H]3C[C@H]4N(CC[C@]45c4ccccc4N[C@H]25)/C(=C/C2=CN4CC[C@]56c7ccccc7N[C@H]5[C@H](CO)[C@H]2C[C@H]46)[C@@H]31 | 5.27 µM | 12.7 µM | – | – | 9.77 µM | 17.7 µM | – | > 20 µM | – | – | – | – | – | – | – | –
C=C[C@H]1CN2CC[C@H]1C[C@H]2[C@H](O)c1ccnc2ccc(OC)cc12 [QUININE] | 0.2 µM | 2.74 µM | – | 1.72 µM | 0.269 µM | 1.91 µM | – | 0.413 µM | – | – | – | – | – | – | – | –
C=CC1CN2CC[C@@]34c5cc(C(C)C6=CN7CC[C@]89c%10ccccc%10N[C@H]8[C@@H](CO)[C@H]6C[C@H]79)ccc5N[C@@H]3[C@@H](CO)[C@@H]1C[C@@H]24 (stereo in doubt; 68) [PANGANENSINE X] | 12.9 µM | 26.1 µM | – | – | – | 34.8 µM | – | 17 µM | – | – | – | – | – | – | 85.8 µM | 14.9 µM
C/C=C1/CN2CCc3c([nH]c4ccccc34)[C@@H]2C[C@@H]1C1=CN2c3ccccc3[C@]34CCN5C/C(=C/CO)[C@H](C[C@H]53)[C@@H]([C@@H]1O)[C@H]24 [TETRADEHYDROLONGICAUDATINE Y] | – | – | – | 12.1 µM | 1.24 µM | 7.97 µM | – | 0.958 µM | – | – | – | – | – | – | – | –
CC1C2=CN3CCc4c([nH]c5ccc(O)cc45)C3CC2CC2NCCC3c4ccccc4N1C23 (stereo in doubt; 65) [JANUSSINE A] | – | – | 4.75 µM | – | – | – | – | – | – | – | – | 17 µM | 33.1 µM | 34.9 µM | 27.8 µM | 12.6 µM
C=C[C@H]1CN2CCc3c([nH]c4ccccc34)[C@@H]2C[C@@H]1C[C@H]1c2[nH]c3ccccc3c2CCN1C [USAMBARINE] | – | – | – | 7.29 µM | 2.5 µM | 9.21 µM | – | 2.36 µM | – | – | – | – | – | – | – | –
C/C=C1/CN2CCc3c([nH]c4ccccc34)[C@@H]2C[C@@H]1C1=CN2c3ccccc3[C@]34CCN5C/C(=C/C)[C@H](C[C@H]53)[C@@H]([C@@H]1O)[C@H]24 [LONGICAUDATINE F] | 11.7 µM | 33.4 µM | – | 28.1 µM | 7.7 µM | 26.7 µM | – | 9.58 µM | – | – | – | – | – | – | – | –
C/C=C1/CN2CC[C@@]34c5ccccc5N5C([C@H]6[C@@H]7N(C(C)=O)c8ccccc8[C@@]78CCN7C/C(=C/C)[C@@H]6C[C@H]78)OC=C([C@H]1C[C@H]23)[C@H]54 (stereo not given in full) | 2.12 µM | 7.13 µM | – | 18.5 µM | 4.58 µM | 18.7 µM | – | 3.31 µM | – | – | – | – | – | – | – | –
